Measurements reported in ChEMBL document CHEMBL3046382, “Synthesis and insecticidal activities and SAR studies of novel benzoheterocyclic diacylhydrazine derivatives” (2009).

How the values were obtained:
Format in all cases: functional
Culicidae [1] = assay: Toxicity against fourth-instar larvae of Culex pipiens pallens assessed as mortality at 2 mg/kg measured after 7 to 10 days
Method in brief: (§1)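 For each concentration, 1 mL of dilution was added to 99 mL water and 20 fourth-instar larvae introduced. Percentage mortality assessed 7–10 days after treatment.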

Mythimna separata [2] = assay: Stomach toxicity in fourth-instar Mythimna separata (Oriental armyworm) larvae in compound treated corn leaves assessed as mortality at 100 mg/kg measured after 4 days; conditions: 96 h
Culicidae [3] = assay: Toxicity against fourth-instar larvae of Culex pipiens pallens assessed as mortality at 1 mg/kg measured after 7 to 10 days; method in brief: as §1
Culicidae [4] = assay: Toxicity against fourth-instar larvae of Culex pipiens pallens assessed as mortality at 0.5 mg/kg measured after 7 to 10 days; method in brief: as §1
Mythimna separata [5] = assay: Stomach toxicity in fourth-instar Mythimna separata(Oriental armyworm) larvae in compound treated corn leaves assessed as mortality at 200 mg/kg measured after 4 days; conditions: 96 h
Mythimna separata [6] = assay: Stomach toxicity in fourth-instar Mythimna separata (Oriental armyworm) larvae in compound treated corn leaves assessed as mortality at 25 mg/kg measured after 4 days; conditions: 96 h
Mythimna separata [7] = assay: Stomach toxicity in fourth-instar Mythimna separata (Oriental armyworm) larvae in compound treated corn leaves assessed as mortality at 10 mg/kg measured after 4 days; conditions: 96 h
Mythimna separata [8] = assay: Stomach toxicity in fourth-instar Mythimna separata (Oriental armyworm) larvae in compound treated corn leaves assessed as mortality at 50 mg/kg measured after 4 days; conditions: 96 h
Mythimna separata [9] = assay: Stomach toxicity in fourth-instar Mythimna separata (Oriental armyworm) larvae in compound treated corn leaves assessed as mortality at 2.5 mg/kg measured after 4 days; conditions: 96 h
Mythimna separata [10] = assay: Stomach toxicity in fourth-instar Mythimna separata (Oriental armyworm) larvae in compound treated corn leaves assessed as mortality at 5 mg/kg measured after 4 days; conditions: 96 h

| Structure (SMILES) | mortality at 2 mg/kg (Culicidae [1]) | mortality at 100 mg/kg (Mythimna separata [2]) | mortality at 1 mg/kg (Culicidae [3]) | mortality at 0.5 mg/kg (Culicidae [4]) | mortality at 200 mg/kg (Mythimna separata [5]) | mortality at 25 mg/kg (Mythimna separata [6]) | mortality at 10 mg/kg (Mythimna separata [7]) | mortality at 50 mg/kg (Mythimna separata [8]) | mortality at 2.5 mg/kg (Mythimna separata [9]) | mortality at 5 mg/kg (Mythimna separata [10]) |
| --- | --- | --- | --- | --- | --- | --- | --- | --- | --- | --- |
| Cc1c(C(=O)NN(C(=O)c2cc([N+](=O)[O-])cc([N+](=O)[O-])c2)C(C)(C)C)ccc2c1CC(C)O2 (stereo not given) | 30% | 0% | 20% | 10% | 20% |  |  |  |  |  |
| Cc1c(C(=O)NN(C(=O)c2ccc(Cl)cc2)C(C)(C)C)ccc2c1CC(C)O2 (stereo not given) | 0% | 100% | 0% |  | 100% | 90% | 0% | 100% |  |  |
| Cc1cccc(C(=O)N(NC(=O)c2ccc3c(c2C)CC(C)O3)C(C)(C)C)c1 (stereo not given) | 0% | 100% | 0% |  | 100% | 100% | 100% | 100% | 0% | 15% |
| Cc1c(C(=O)NN(C(=O)c2cc(Cl)cc(Cl)c2)C(C)(C)C)ccc2c1CC(C)O2 (stereo not given) | 80% | 100% | 50% | 0% | 100% | 90% | 90% | 100% | 0% | 10% |
| Cc1c(C(=O)NN(C(=O)c2ccc(Cl)cc2Cl)C(C)(C)C)ccc2c1CC(C)O2 (stereo not given) | 0% | 100% | 0% |  | 100% | 90% | 0% | 100% |  |  |
| Cc1c(C(=O)NN(C(=O)c2ccccc2)C(C)(C)C)ccc2c1CC(C)(C)O2 | 50% | 10% | 30% | 10% | 40% |  |  | 0% |  |  |
| Cc1c(C(=O)NN(C(=O)c2ccccc2[N+](=O)[O-])C(C)(C)C)ccc2c1CC(C)(C)O2 | 40% | 0% | 20% | 10% | 50% |  |  |  |  |  |
| Cc1c(C(=O)NN(C(=O)c2cccc([N+](=O)[O-])c2)C(C)(C)C)ccc2c1CC(C)(C)O2 | 30% | 0% | 20% | 10% | 10% |  |  |  |  |  |
| Cc1c(C(=O)NN(C(=O)c2ccc([N+](=O)[O-])cc2)C(C)(C)C)ccc2c1CC(C)(C)O2 | 20% | 0% | 0% |  | 10% |  |  |  |  |  |
| Cc1c(C(=O)NN(C(=O)c2ccccc2Cl)C(C)(C)C)ccc2c1CC(C)(C)O2 | 70% | 0% | 20% | 0% | 60% |  |  |  |  |  |
| Cc1c(C(=O)NN(C(=O)c2cccc(Cl)c2)C(C)(C)C)ccc2c1CC(C)(C)O2 | 10% | 10% | 0% |  | 80% |  |  | 0% |  |  |
| Cc1c(C(=O)NN(C(=O)c2ccc(Cl)cc2)C(C)(C)C)ccc2c1CC(C)(C)O2 | 60% | 10% | 10% | 0% | 90% |  |  | 0% |  |  |
| COc1ccccc1C(=O)N(NC(=O)c1ccc2c(c1C)CC(C)(C)O2)C(C)(C)C | 20% | 0% | 10% | 0% | 0% |  |  |  |  |  |
| COc1cccc(C(=O)N(NC(=O)c2ccc3c(c2C)CC(C)(C)O3)C(C)(C)C)c1 | 40% | 30% | 30% | 10% | 100% | 0% |  | 20% |  |  |
| COc1ccc(C(=O)N(NC(=O)c2ccc3c(c2C)CC(C)(C)O3)C(C)(C)C)cc1 | 10% | 0% | 0% |  | 60% |  |  |  |  |  |
| Cc1cccc(C(=O)N(NC(=O)c2ccc3c(c2C)CC(C)(C)O3)C(C)(C)C)c1 | 50% | 90% | 10% | 10% | 100% | 0% |  | 30% |  |  |
| Cc1cc(C)cc(C(=O)N(NC(=O)c2ccc3c(c2C)CC(C)(C)O3)C(C)(C)C)c1 | 70% | 100% | 0% |  | 100% | 20% | 0% | 90% |  |  |
| Cc1c(C(=O)NN(C(=O)c2cc([N+](=O)[O-])cc([N+](=O)[O-])c2)C(C)(C)C)ccc2c1CC(C)(C)O2 | 30% | 0% | 20% | 10% | 40% |  |  |  |  |  |
| Cc1c(C(=O)NN(C(=O)c2cc(Cl)cc(Cl)c2)C(C)(C)C)ccc2c1CC(C)(C)O2 | 30% | 0% | 20% | 10% | 60% |  |  |  |  |  |
| Cc1c(C(=O)NN(C(=O)c2ccc(Cl)cc2Cl)C(C)(C)C)ccc2c1CC(C)(C)O2 | 50% | 10% | 0% |  | 90% |  |  | 0% |  |  |
| Cc1c(C(=O)NN(C(=O)c2ccccc2)C(C)(C)C)ccc2c1CC(C)O2 (stereo not given) | 0% | 100% | 0% |  | 100% | 80% | 0% | 90% |  |  |
| Cc1c(C(=O)NN(C(=O)c2ccccc2[N+](=O)[O-])C(C)(C)C)ccc2c1CC(C)O2 (stereo not given) | 30% | 100% | 20% | 0% | 100% | 20% | 0% | 60% |  |  |
| Cc1c(C(=O)NN(C(=O)c2cccc([N+](=O)[O-])c2)C(C)(C)C)ccc2c1CC(C)O2 (stereo not given) | 20% | 0% | 10% | 0% | 20% |  |  |  |  |  |
| Cc1c(C(=O)NN(C(=O)c2ccc([N+](=O)[O-])cc2)C(C)(C)C)ccc2c1CC(C)O2 (stereo not given) | 40% | 0% | 0% |  | 60% |  |  |  |  |  |
| Cc1c(C(=O)NN(C(=O)c2ccccc2Cl)C(C)(C)C)ccc2c1CC(C)O2 (stereo not given) | 30% | 100% | 20% | 10% | 100% | 40% | 0% | 100% |  |  |
| Cc1c(C(=O)NN(C(=O)c2cccc(Cl)c2)C(C)(C)C)ccc2c1CC(C)O2 (stereo not given) | 60% | 100% | 20% | 10% | 100% | 30% | 10% | 80% |  | 0% |
